# Screening data from PubChem.
# KCNQ1 block: blocks the human KCNQ1 potassium channel. B-score at 10 µM. P51787. 1.3% of 310,000 active. CHO-K1 KCNQ1, FluxOR thallium flux fluorescence; active compounds read high. AID 2642;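 active means compounds whose thallium flux B-score, printed positive for inhibition, exceeds three library SD while starting fluorescence stays within three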;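 further: channel opened by potassium depolarization with thallium stimulus after 20 min compound exposure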
# hERG rescue: compounds protecting human hERG from proarrhythmic drug block. Q12809. CHO-hERG, FluxOR thallium flux, dofetilide IC70 present. activation (rescue from dofetilide block), less the hit threshold, % at 10 µM. 0.51% of 310,000 active. AID 1511;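 active means activation above the mean of controls blocked by dofetilide plus 5 SD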;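 further: thallium influx through hERG after potassium depolarization seen as dye fluorescence rise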
# KCNQ1 pot: human KCNQ1 channel potentiation or activation. AID 2648. CHO-K1 KCNQ1, thallium flux FluxOR fluorescence; active compounds read high. 0.35% of 310,000 active. B-score at 10 µM. P51787;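 active means fluorescence ratio B-score, a plate-corrected score, at least three library SD, with initial intensity B-score within 5 SD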
#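 Assay system: CHO-K1 cells stably expressing KCNQ1; Medium: assay buffer with matched DMSO; Also added: K+/Tl+ depolarizing stimulus; Dosing: single dose; Timing: dye 90 min, compound 20 min, room temperature; Measured by: kinetic FluxOR thallium fluorescence, 10-s 1-Hz baseline, 110-s post-stimulus read; Read-out: peak-minus-minimum fluorescence over initial fluorescence, negative-control normalized, B-scored.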
# KCNK9 block: inhibitors of human KCNK9 two-pore domain potassium channel | B-score at 10 µM | Q9NPC2 | 1.2% of 310,000 active | HEK293 KCNK9, FluxOR thallium flux fluorescence; active compounds read low;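 active means ratio B-score over 3 SD below the library mean, with starting fluorescence within 5 SD of its mean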;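 further: negative B-score means less thallium flux so channel inhibition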
# KCNK3 inh: human KCNK3 channel inhibition, primary screen; B-score at 10 µM; 0.84% of 340,000 active; O14649; AID 602410; CHO-KCNK3 thallium flux, FluxOR fluorescence; active compounds read low;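 active means B-score under library mean minus 4 SD, starting fluorescence ratio at most library mean plus 5 SD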;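 further: more negative B-score means stronger inhibition of thallium flux through KCNK3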
# Numbers stand for hits; n = inactive; x = no result shown. This is a sample that favours compounds with a hit; in the whole collection about 3.1% have one here.
SMILES,KCNQ1 block,hERG rescue,KCNQ1 pot,KCNK9 block,KCNK3 inh
O=C(CN1CCN(S(=O)(=O)c2cccs2)CC1)NCC1CCCCC1,x,x,x,x,n
O=C(Nc1cccc(N=Cc2cc(Cl)cc(Br)c2O)c1)c1ccco1,n,n,17,n,n
Cc1cc(O)c(-c2cc(C(=O)Nc3ccc(S(=O)(=O)N4CCOCC4)cc3)[nH]n2)cc1C,n,n,n,n,n
CNC(=O)CSc1nnc(-c2ccccn2)n1Cc1ccco1,n,n,n,n,n
CCOc1ccc(N2Nc3n[nH]c(N)c3N2)cc1,n,37.1,n,n,n
COC(=O)c1sccc1NC(=O)c1cc(-c2ccc(C)cc2C)nc2ccccc12,8,n,n,n,n
CCOC(=O)c1sc(N(Cc2ccccc2)C(=O)COC(=O)c2ccccc2O)nc1C,n,n,n,-6.7,n
COC(=O)c1ccc(NC(=O)Nc2ccc(F)c(Cl)c2)cc1,6,n,n,n,n
Cc1ccc(N2CC(C(=O)N3CCC(C(=O)Nc4nnc(C(C)(C)C)s4)CC3)CC2=O)cc1 (stereo not drawn),n,n,n,n,n
CCOC(=O)c1sc(NC(=O)c2cc(-c3ccccc3)nc3ccccc23)c(C#N)c1C,8,n,n,n,n
O=C(CSc1nnc2ccc(-c3ccc(F)cc3)nn12)N1CCOCC1,n,n,n,n,n
C=CCSc1nnc(NC(=O)Cn2cnc3c2c(=O)n(C)c(=O)n3C)s1,n,10.1,n,n,n
Cc1c(C(=O)N2CCN(Cc3ccc4c(c3)OCO4)CC2)sc2ncnc(N3CCN(c4ccccc4)CC3)c12,7,n,n,n,n
O=C(C[n+]1ccccc1)N/N=C/c1ccc(Cl)c(Cl)c1,n,5.2,n,n,n
COc1cccc(-n2c(SCC(=O)Nc3cc(C)on3)nc3c([nH]c4ccccc43)c2=O)c1,n,n,n,n,n
O=C(CSc1ncccn1)NC1CCS(=O)(=O)C1 (stereo not drawn),n,n,n,n,n
Cc1nnc(SCC(=O)Nc2ccc(S(=O)(=O)N3CCCC3)cc2)n1N,n,36,n,n,n
O=C1CC(C(=O)Nc2cccc3ccccc23)C2(CCCC2)O1 (stereo not drawn),n,7.8,n,n,n
CC(C)CN1CCC(=O)N(CCN=[N+]=[N-])CC1,n,n,n,n,n
COc1ccc(-c2nc(CS(=O)CC(=O)NC(C)CCc3ccccc3)c(C)o2)cc1OC (stereo not drawn),n,n,n,n,n
O=C(CC1C(=O)NCCN1Cc1ccccc1C(F)(F)F)NCCN1CCOCC1 (stereo not drawn),n,n,n,n,n
C/C(Cl)=C\Cn1c(O)c(N=NC(N)=S)c2ccccc21,n,15,n,n,n
O=C(Nc1ccc(Cl)c(Cl)c1)c1ccc(Cl)c(Cl)c1,7,n,n,n,n
CCN(CC(=O)Nc1ccc(NC(C)=O)cc1)CC(=O)Nc1cc(C)on1,x,x,x,x,n
O=C(Nc1cccc(Cl)c1)c1cc(N=Nc2ccc([N+](=O)[O-])cc2Cl)ccc1O,7,n,n,n,n
SMILES,KCNQ1 block,hERG rescue,KCNQ1 pot,KCNK9 block,KCNK3 inh
CC(=O)Nc1ccc(N(C(=O)CNC(=O)c2ccco2)C(C(=O)NC2CCCC2)c2ccco2)cc1 (stereo not drawn),n,n,n,n,n
CC1(C)CC(NC(=S)NC2CC2)CC(C)(C)N1,n,7.0,n,n,n
O=C(COC(=O)/C=C/c1ccc([N+](=O)[O-])cc1)NCc1ccco1,n,n,n,n,n
CSCCC(NC(=O)OCc1ccccc1)C(=O)NCc1cccnc1 (stereo not drawn),n,n,n,n,n
COc1ccccc1OCC(=O)NNC(=O)Nc1ccc(Cl)cc1,n,n,n,n,n
Cc1ccc(C2(C)NC(=O)N(CC(=O)NCCN3C(=O)S/C(=C\c4cccnc4)C3=O)C2=O)cc1 (stereo not drawn),x,x,x,x,n
COc1ccc(/C=N/NC(=O)c2ccc(O)cc2)cc1CN1CCCc2ccccc21,n,n,n,-7.9,n
COc1cc(CNCCc2ccccc2)cc(Cl)c1OCc1ccccc1,7,n,n,n,n
O=C(NC(=S)Nc1ccccc1N1CCCC1)c1cccs1,n,n,17,n,n
CCCCn1c(=O)[nH]c2nc3cc(N)ccc3nc2c1=O,x,x,x,x,n
CCOC(=O)Cn1c(=NC(=O)CSC(C)=O)sc2cc(OC)ccc21,n,n,n,-8.1,n
CC(C)(C)c1ccc(CN2C3=NCCCN3c3ccccc32)cc1,11,n,n,n,n
CCCC(=O)NC1=C(Cl)C(=O)c2ccccc2C1=O,x,x,x,x,-9.3
Cc1ccc(C)c(-c2cc(C(=O)Nc3sc(C)c(C)c3C(N)=O)c3ccccc3n2)c1,6,n,n,n,n
O=C1C(Br)=C(c2ccccc2)C(c2ccccc2)=C1c1ccccc1,x,x,x,x,n
O=C(NC1CCCCCC1)C(=S)N1CCOCC1,n,n,n,n,n
CN(c1ccc(OCc2nnc(-c3ccccc3)o2)cc1)S(=O)(=O)c1ccccc1,n,n,n,n,n
O=S(=O)(/C=C/c1ccccc1)N1CCN(Cc2ccccc2)CC1,n,n,n,n,n
CCc1cc(C(=O)Nc2nc(-c3ccccn3)cs2)sc1C,x,x,x,x,-9.2
Cc1ccccc1N1CCN(C2CCCN(C(=O)CCn3cnnn3)C2)CC1 (stereo not drawn),n,n,n,n,n
CCCSc1nc(C)cc(=O)[nH]1,n,n,n,n,n
Cc1[nH]c2ccccc2c1SCC(=O)N1CCCc2ccccc21,6,n,n,n,n
COc1ccc(N(CC(=O)Nc2cccnc2)S(=O)(=O)c2ccccc2)cc1OC,n,n,n,n,n
CC(C)(C)OC(=O)NC(CNCc1ccccc1)Cc1ccccc1 (stereo not drawn),n,n,n,n,n
Cc1cc(C)cc(N2C(=O)C=CC2=O)c1,x,x,x,x,n
SMILES,KCNQ1 block,hERG rescue,KCNQ1 pot,KCNK9 block,KCNK3 inh
CC[n+]1c(C)sc2cc(C)ccc21,n,n,n,n,n
COc1cc(NC(=S)N2CCC(C(O)(c3ccccc3)c3ccccc3)CC2)cc(OC)c1,n,n,23,n,n
COc1ccc(Cl)cc1NC(=O)CN(C)C(C)C(=O)NCC1CCCCC1 (stereo not drawn),n,n,n,n,n
CCCCCCCCN1[C@@H](CC(=O)O)c2cc(C(F)(F)F)ccc2S1(=O)=O,n,n,n,n,n
Nc1ncnc(Nc2cccc(C(F)(F)F)c2)n1,n,n,n,n,n
CC(=O)c1ccccc1OC(=O)c1ccc(-c2ccccc2)cc1,n,n,n,-6.7,n
CC(C)NC(=O)c1cc2cc(Br)ccc2oc1=O,n,n,n,n,n
Cc1ccc(C(=O)N/N=C/c2ccc(-c3ccc(Br)cc3[N+](=O)[O-])o2)o1,7,n,n,n,n
Cc1nc(S(=O)(=O)Cc2ccccc2Cl)nc2c1CCC2,n,n,n,n,n
